Source: ChEMBL document CHEMBL1146239, “Kadsuphilols A-H, oxygenated lignans from Kadsura philippinensis” (J Nat Prod, 2007)

Key:
Type in all cases: functional
[1] = DPPH radical scavenging activity at 100 uM
How it was run: (§1)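 Compound dilutions prepared in 100% DMSO, mixed with 100 µM DPPH in ethanol at 37 °C, shaken vigorously and left to stand 30 min. Absorbance read at 517 nm by UV-vis spectrophotometry. Scavenging reported as percent at 100, 50, 25, 12.5 and 6.25 µM. Vitamins C and E served as standards.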

[2] = DPPH radical scavenging activity at 50 uM; how it was run: as §1
[3] = DPPH radical scavenging activity at 12.5 uM; how it was run: as §1
[4] = DPPH radical scavenging activity at 6.25 uM; how it was run: as §1
[5] = DPPH radical scavenging activity at 25 uM; how it was run: as §1

Work on C/C=C(\C)C(=O)O[C@@H]1C2=CC(OC)=C(OC)C(=O)C23COc2c4c(cc(c23)[C@@H](OC(=O)c2ccccc2)[C@H](C)[C@]1(C)O)OCO4 (stereo not given in full) yielded an Activity [1] of 12.9%, an Activity [2] of 12.8% and an Activity [3] of 10.3%. The Activity [4] was 8.6% and the Activity [5] was 11.4%.

Compound C/C=C(\C)C(=O)O[C@@H]1c2cc3c(c4c2C2(CO4)C(=O)C(OC)=C(OC)C=C2[C@@H](OC(=O)c2ccccc2)[C@@](C)(O)[C@H]1C)OCO3 (stereo not given in full) has an Activity [1] of 35.6%, an Activity [2] of 33.9% and an Activity [3] of 13.8%. The Activity [4] was 20.2% and the Activity [5] was 32%.

With C/C=C(\C)C(=O)O[C@H]1[C@@](C)(O)[C@@H](C)[C@H]2O[C@@]13CC(OC)=C(OC)C(=O)C31COc3c4c(cc2c31)OCO4 (stereo not given in full) the Activity [1] was 8.4%, the Activity [2] was 6.6% and the Activity [3] was 3.9%. The Activity [4] was 3.9% and the Activity [5] was 6.1%.

With COc1cc2c(c(O)c1OC)-c1c(cc3c(c1OC)OCO3)[C@H](O)[C@H](C)[C@H](C)C2 the Activity [1] was -4.2%, the Activity [2] was -1.6% and the Activity [3] was -18.5%. The Activity [4] was -38.9% and the Activity [5] was -10.7%.

VITAMIN E showed an Activity [1] of 17.6%, an Activity [2] of 12.9% and an Activity [3] of 4.9%. The Activity [4] was 1.3% and the Activity [5] was 12.6%.

Work on COc1cc2c(c(OC)c1O)-c1c(cc(OC)c(OC)c1O)C[C@@H](C)[C@@H](C)[C@H]2OC(=O)/C=C/c1ccccc1 yielded an Activity [1] of 38.1%, an Activity [2] of 34.4% and an Activity [3] of 28.1%. For the same compound, the Activity [4] was 10% and the Activity [5] was 32.2%.

With C/C=C(\C)C(=O)O[C@H]1[C@@](C)(O)[C@@H](C)[C@H]2O[C@@]13CC(=O)C(OC)=C(OC)C31COc3c4c(cc2c31)OCO4 (stereo not given in full) the Activity [1] was -2.8%, the Activity [2] was -3.7% and the Activity [3] was -4.7%. For the same compound, the Activity [4] was -5.3% and the Activity [5] was -3.2%.

C/C=C(\C)C(=O)O[C@H]1c2cc3c(c(OC)c2-c2c(cc(OC)c(OC)c2O)[C@H](OC(=O)/C(C)=C/C)[C@@]2(CO2)[C@H]1C)OCO3 showed an inhibition [1] of 54.7%, an Activity [2] of 51.4% and an Activity [3] of 46.2%. The Activity [4] was 47.4% and the Activity [5] was 48.1%.

Work on COc1cc2c(c(O)c1OC)-c1c(cc3c(c1OC)OCO3)[C@H](OC(=O)c1ccccc1)[C@H](C)[C@H](C)[C@H]2OC(C)=O yielded an Activity [1] of -23.1%, an Activity [2] of -30.8% and an Activity [3] of -33.8%. The Activity [4] was -35.6% and the Activity [5] was -32.2%.

In the case of O=C1O[C@H]([C@@H](O)CO)C(O)=C1O, the Activity [1] is reported as 39%, the Activity [2] is reported as 36.7% and the Activity [3] is reported as 20.7%. For the same compound, the Activity [4] was 19.2% and the Activity [5] was 24.9%.
